Source: PubChem
Rce1 inhib: yeast Rce1p protease inhibitors, primary screen, biochemical, fluorescence, cell-free homogeneous; 290,000 tested, 0.27% active; yeast membranes, quenched prenylated peptide cleavage fluorescence; calls only; CAAX prenyl protease 2 (Saccharomyces cerevisiae (strain ATCC 204508 / S288c)), Q03530;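 active = fall in fluorescence gain of 50% or more versus controls, with final raw signal at or below 3038400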;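 also: plate controls were neutral control wells for no effect and wells lacking membranes for full effect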
Target sequence (Q03530 whole entry, looked up): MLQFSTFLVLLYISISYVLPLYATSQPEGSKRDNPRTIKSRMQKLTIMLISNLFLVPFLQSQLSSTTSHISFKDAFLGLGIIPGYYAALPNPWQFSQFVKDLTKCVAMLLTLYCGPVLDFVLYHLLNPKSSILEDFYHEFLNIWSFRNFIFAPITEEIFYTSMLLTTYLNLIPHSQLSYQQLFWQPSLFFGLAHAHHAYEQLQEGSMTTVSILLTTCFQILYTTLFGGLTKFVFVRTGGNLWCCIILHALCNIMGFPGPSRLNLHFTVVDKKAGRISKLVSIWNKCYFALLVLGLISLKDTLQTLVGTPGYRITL
CR mimetic SO: reduction of superoxide in aged yeast, primary screen, HTS | S. cerevisiae aged cells, superoxide DHE fluorescence; stronger effect = lower value | superoxide response (% of plate mean), % at 10 µM | 330,000 tested, 0.18% active | AID 2690, 2010;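 active = superoxide response under a set limit, about three screen SD below normal, cut at about 65% in these data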;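 also: yeast aged for seven days with compound at 30 °C before DHE staining; 100% = average MFI of all compound-treated wells on the plate with controls excluded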
MIN6 prolif-1: inducers of MIN6 beta-cell proliferation, primary screen, ATP luminescence, uHTS | MIN6 cells proliferation, ATPlite luminescence, 48 h; cells starved in 0.2% serum; 100% = growth in 10% serum | proliferation, % at 10 µM | 330,000 tested, 0.29% active;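 active = compounds whose signal lies at least 3.5 SD above the mean of all wells on their plate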;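 also: 0% = DMSO-treated cells in low-serum medium and 100% = 10% serum control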
NR1D1 modulator: modulators of Rev-erb alpha DNA binding, primary screen, biochemical, FITC-DNA, fluorescence polarization, uHTS; Nuclear receptor subfamily 1 group D member 1 (Homo sapiens), P20393; Rev-erbα–FITC-DNA binding, 90 min; activity, % at 10 µM; 370,000 tested, 0.79% active; AID 1259318, 2017;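 active = activity above about 14%, limit read from the data; passing the limit was not always enough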;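 also: 0% = DMSO wells with 35 nM protein and 100% = DMSO wells with 750 nM protein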
PG9 Ab binder: binders of HIV-1 gp120 antibody PG9, primary screen, biochemical, TR-FRET; TR-FRET gp120-PG9 antibody binding; inhibition, % at 6.7 µM; 360,000 tested, 0.43% active; AID 624416, 2012; in the data active = inhibition above about 8.5%
UCH37 DUB inh: inhibitors of human UCH37 deubiquitinase, primary screen, biochemical, Ub-AMC cleavage, fluorescence. inhibition, % (no concentration beside the values). Ubiquitin carboxyl-terminal hydrolase isozyme L5 (Homo sapiens), Q9Y5K5. purified proteasome/UCH37. 330,000 tested, 0.33% active;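 active = mean inhibition over replicate wells above about 20%, limit read from the data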;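 also: 0% = compound-free wells with enzyme and 100% = wells lacking proteasome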
Target sequence (Q9Y5K5 whole entry, looked up): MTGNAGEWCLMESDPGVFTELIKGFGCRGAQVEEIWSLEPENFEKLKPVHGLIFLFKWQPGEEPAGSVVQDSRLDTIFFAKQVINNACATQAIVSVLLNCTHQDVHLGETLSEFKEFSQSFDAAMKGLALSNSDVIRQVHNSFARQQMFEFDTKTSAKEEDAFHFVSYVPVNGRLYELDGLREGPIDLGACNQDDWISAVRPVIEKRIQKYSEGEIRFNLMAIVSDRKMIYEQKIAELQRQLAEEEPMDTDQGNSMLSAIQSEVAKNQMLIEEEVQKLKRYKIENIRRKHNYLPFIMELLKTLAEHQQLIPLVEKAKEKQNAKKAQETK
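Material: Human UCH37 enzyme supplied as purified proteasome complex | Schedule: 30 min preincubation with enzyme, 25 min cleavage at room temperature | Detection: AMC fluorescence 355/460 nm | Measure: % inhibition of Ub-AMC cleavage fluorescence | Controls: Wells without proteasome as full block, compound-free enzyme plus substrate as uninhibited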
MIN6 prolif-2: inducers of beta-cell proliferation in MIN6, confirmation, MIN6 cells, mouse; shares compounds with MIN6 prolif-1; ATPlite luminescence, 48 h; cells kept in 0.2% serum; scaled between 0.2% and 10% serum; proliferation increase, % at 50 µM; 920 tested, under 10 active; AID 463095, 2010;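 active = proliferation increase above 40% at any of the four tested concentrations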
* hit, by the source's call. Hits are enriched below; roughly 1.9% of the tested compounds scored in any of these assays.

`CCOC(=O)CNC(=O)CSc1nc(N(C)C)nc(N2CCOCC2)n1` gave Rce1 inhib inactive, CR mimetic SO 104.9, MIN6 prolif-1 5.5*, NR1D1 modulator -1.1, PG9 Ab binder -0.1, UCH37 DUB inh 3.6 and MIN6 prolif-2 2.8.
`COc1ccc(N(/N=C2\Sc3ccccc3C2=O)C(C)=O)cc1` gave NR1D1 modulator 10.1 and PG9 Ab binder 0.0.
Cc1c(NS(=O)(=O)c2cccc(C(=O)O)c2)c(=O)n(-c2ccccc2)n1C was read as Rce1 inhib inactive, CR mimetic SO 88.1, MIN6 prolif-1 4.9*, NR1D1 modulator 5.5, PG9 Ab binder -1.1, UCH37 DUB inh 4.8 and MIN6 prolif-2 -4.1.
Screening COc1cc(C=NN2CCOCC2)ccc1OCc1ccccc1 returned UCH37 DUB inh 3.0.
For O=C(CC(=O)NN=Cc1ccc([N+](=O)[O-])cc1)NCCc1ccccc1 the results were UCH37 DUB inh 7.6.
CCc1nc2sc(C#N)c(N)c2c2c1CCCC2 was read as Rce1 inhib inactive, CR mimetic SO 88.6, MIN6 prolif-1 6.3*, NR1D1 modulator 8.9, PG9 Ab binder 0.1, UCH37 DUB inh -120.7 and MIN6 prolif-2 3.1.
CC1(C)CC(=S)Nc2ccccc2S1 was read as Rce1 inhib inactive, CR mimetic SO 76.0, MIN6 prolif-1 10.9*, NR1D1 modulator -2.4, PG9 Ab binder -0.7, UCH37 DUB inh 2.4 and MIN6 prolif-2 -5.6.
Screening NC(=O)c1cc(S(=O)(=O)NCCc2ccc(S(N)(=O)=O)cc2)cs1 returned Rce1 inhib inactive, CR mimetic SO 96.5, MIN6 prolif-1 5.5*, NR1D1 modulator -2.8, PG9 Ab binder -0.1, UCH37 DUB inh 3.5 and MIN6 prolif-2 -0.3.
COc1ccc(NN=C(C(N)=O)C2=NC(C)(C)Cc3ccccc32)cc1 was read as UCH37 DUB inh 2.4.
CN(C)S(=O)(=O)c1cccc(NC(=O)COc2ccccc2C(=O)NCc2ccccc2)c1 was read as MIN6 prolif-1 13.0*, NR1D1 modulator -5.8, PG9 Ab binder -1.7 and MIN6 prolif-2 -5.6.
Screening C(=NN1CCOCC1)c1nc(-c2ccccc2)n2ccccc12 returned UCH37 DUB inh 11.2.
Screening CC(C)CC(C(=O)NC1CCCCC1)N(Cc1cccs1)C(=O)c1snc(C(N)=O)c1N (centres undefined) returned Rce1 inhib inactive, CR mimetic SO 91.3, MIN6 prolif-1 7.1*, NR1D1 modulator 5.0, PG9 Ab binder -3.3, UCH37 DUB inh -17.1 and MIN6 prolif-2 -6.4.
For CC(C)(C)c1ccc(C2CC2C(=O)NN=Cc2cc3ccccc3nc2Cl)cc1 (centres undefined) the results were UCH37 DUB inh 4.7.
For Cc1nc2cc(-c3cccc(F)c3)nn2c(C)c1CCC(=O)N1CCN(c2ccccn2)CC1 the results were Rce1 inhib inactive, CR mimetic SO 92.5, MIN6 prolif-1 -2.6, NR1D1 modulator -4.2, PG9 Ab binder -0.5 and UCH37 DUB inh -61.7.
`N#CCCn1cc(C=NO)c(-c2ccccc2)n1` gave UCH37 DUB inh 2.1.
For CN(C)S(=O)(=O)c1ccc(C(=O)Nc2nc(-c3ccccc3)c(C(=O)c3ccccc3)s2)cc1 the results were Rce1 inhib inactive, CR mimetic SO 95.7, MIN6 prolif-1 0.0, NR1D1 modulator 18.0, PG9 Ab binder 1.1 and UCH37 DUB inh 0.7.
O=C(NN=Cc1ccc(OC2CSC2)cc1)c1ccc(CN2CCOCC2)cc1 was read as UCH37 DUB inh -3.0.
`Cc1ccccc1OCC(=O)NC1CCCCCCC1` gave Rce1 inhib inactive, CR mimetic SO 85.2, MIN6 prolif-1 6.0*, NR1D1 modulator 1.2, PG9 Ab binder 0.3, UCH37 DUB inh 1.4 and MIN6 prolif-2 -6.5.
Cc1ccc(NC(=O)CN(c2ccccc2F)S(C)(=O)=O)cc1 was read as Rce1 inhib inactive, CR mimetic SO 112.6, MIN6 prolif-1 5.1*, NR1D1 modulator 0.2, PG9 Ab binder 1.0, UCH37 DUB inh -0.3 and MIN6 prolif-2 0.5.
CN(Cc1cccs1)C(=O)COc1cccc2c1OC(C)(C)C2 was read as CR mimetic SO 102.1, MIN6 prolif-1 9.9*, NR1D1 modulator -1.2, PG9 Ab binder 0.2 and MIN6 prolif-2 -1.0.
Screening NS(=O)(=O)c1ccc(NC(=S)NCc2ccccc2Cl)cc1 returned Rce1 inhib inactive, CR mimetic SO 111.1, MIN6 prolif-1 5.3*, NR1D1 modulator 2.2, PG9 Ab binder -1.0 and MIN6 prolif-2 -5.5.
COc1ccc(C(C)=NNC(=O)C2C3CCCCC32)c(OC)c1 (centres undefined) was read as UCH37 DUB inh 3.9.
`CCn1c(SCC(=O)N=Nc2c(O)[nH]c3ccccc23)nc2ccccc21` gave Rce1 inhib inactive, CR mimetic SO 99.1, MIN6 prolif-1 0.0*, NR1D1 modulator -0.4, PG9 Ab binder -1.9 and MIN6 prolif-2 -6.2.
For O=C(Cn1cnc2ccccc21)Nc1cccc([N+](=O)[O-])c1 the results were Rce1 inhib inactive, CR mimetic SO 86.3, MIN6 prolif-1 8.2*, NR1D1 modulator 7.3, PG9 Ab binder 0.7 and MIN6 prolif-2 -3.0.
Screening Cc1cccc(-c2c3c(=O)n(C)c(=O)n(C)c3c3cccnn23)c1 returned Rce1 inhib inactive, CR mimetic SO 84.1, MIN6 prolif-1 9.0*, NR1D1 modulator 10.7, PG9 Ab binder -8.2, UCH37 DUB inh 4.3 and MIN6 prolif-2 -2.4.
Cc1ccc(C2=NNC(C(O)C(O)C(O)CO)S2)cc1 (centres undefined) was read as Rce1 inhib inactive, CR mimetic SO 103.9, MIN6 prolif-1 5.8*, NR1D1 modulator -1.1, PG9 Ab binder -1.6 and MIN6 prolif-2 0.5.
